{
  "source": "ChEMBL document CHEMBL5724801",
  "about": "“EUbOPEN Chemogenomics Library - Multiplex” (2024)",
  "note": "“And” between values parts separate entries of the source, which are not always exact repeats. Identical values can stand only once.",
  "data": [
    {"tested_on": "Fibroblast", "experiment": "(§1) Multiplex assay against human fibroblast", "format": "toxicity, cell-based", "conditions": "12 h, 1 µM, compound concentration 1 uM", "summary_of_the_method": "(§2)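 Live cells carried four stains from seeding: Hoechst33342, BioTracker Green Microtubule Cytoskeleton Dye, MitoTracker Red and Annexin V Alexa Fluor 680. They were imaged on a CQ1 microscope at 37°C and 5% CO2 after compound addition. Using CellPathfinder machine-learning gating, cells were split into Hoechst high-intensity objects or normal cells, normal cells into healthy, pyknosed or fragmented nuclei, and pyknosed cells into mitotic or apoptotic; tubulin, mitochondrial-mass and membrane-permeability phenotypes are per cents of healthy-nucleus cells.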", "values": [
      {"smiles": "CN1CCN2c3ncccc3Cc3ccccc3C2C1", "note": "(centres undefined) [MIRTAZAPINE]", "Population Apoptotic (%)": "44% and 33%", "Population Fragmented Nuclei (%)": "10% and 24%", "Population Healthy Nuclei (%)": "77% and 47%", "Population Hoechst High Intensity Objects (%)": "3%", "Population Membrane Permeable-Phenotype (%)": "0% and 4%", "Population Mitochondria Different-Phenotype (%)": "6% and 5%", "Population Mitotic Cells (%)": "56% and 66%", "Population Normal (%)": "96%", "Population Pyknosed Nuclei (%)": "12% and 27%", "Population Tubulin-Different-Phenotype (%)": "24% and 45%", "Total Cell Count": "213 and 156"},
      {"smiles": "COc1ccc2c(c1)C(C(=O)N(Cc1ccc(N(C)C)cc1)c1ccc(C(C)C)cc1)CCC2.Cl", "note": "(centres undefined)", "Population Apoptotic (%)": "57% and 45%", "Population Fragmented Nuclei (%)": "15% and 20%", "Population Healthy Nuclei (%)": "72% and 55%", "Population Hoechst High Intensity Objects (%)": "1% and 5%", "Population Membrane Permeable-Phenotype (%)": "1% and 5%", "Population Mitochondria Different-Phenotype (%)": "7% and 15%", "Population Mitotic Cells (%)": "42% and 54%", "Population Normal (%)": "98% and 94%", "Population Pyknosed Nuclei (%)": "11% and 23%", "Population Tubulin-Different-Phenotype (%)": "22% and 57%", "Total Cell Count": "163 and 138"}
    ]},
    {"tested_on": "Fibroblast", "experiment": "as §1", "format": "toxicity, cell-based", "conditions": "12 h, 10 µM, compound concentration 10 uM", "summary_of_the_method": "as §2", "values": [
      {"smiles": "CN1CCN2c3ncccc3Cc3ccccc3C2C1", "note": "(centres undefined) [MIRTAZAPINE]", "Population Apoptotic (%)": "44% and 28%", "Population Fragmented Nuclei (%)": "19% and 27%", "Population Healthy Nuclei (%)": "69% and 40%", "Population Hoechst High Intensity Objects (%)": "1% and 6%", "Population Membrane Permeable-Phenotype (%)": "0% and 16%", "Population Mitochondria Different-Phenotype (%)": "8% and 7%", "Population Mitotic Cells (%)": "55% and 71%", "Population Normal (%)": "98% and 93%", "Population Tubulin-Different-Phenotype (%)": "30% and 60%", "Total Cell Count": "168 and 140"},
      {"smiles": "COc1ccc2c(c1)C(C(=O)N(Cc1ccc(N(C)C)cc1)c1ccc(C(C)C)cc1)CCC2.Cl", "note": "(centres undefined)", "Population Apoptotic (%)": "58% and 53%", "Population Fragmented Nuclei (%)": "17% and 38%", "Population Healthy Nuclei (%)": "69% and 51%", "Population Hoechst High Intensity Objects (%)": "1% and 2%", "Population Membrane Permeable-Phenotype (%)": "0% and 6%", "Population Mitochondria Different-Phenotype (%)": "12% and 14%", "Population Mitotic Cells (%)": "41% and 46%", "Population Normal (%)": "98% and 97%", "Population Pyknosed Nuclei (%)": "13% and 10%", "Population Tubulin-Different-Phenotype (%)": "67% and 77%", "Total Cell Count": "181 and 148"}
    ]},
    {"tested_on": "Fibroblast", "experiment": "as §1", "format": "toxicity, cell-based", "conditions": "24 h, 1 µM, compound concentration 1 uM", "summary_of_the_method": "as §2", "values": [
      {"smiles": "CN1CCN2c3ncccc3Cc3ccccc3C2C1", "note": "(centres undefined) [MIRTAZAPINE]", "Population Apoptotic (%)": "47% and 48%", "Population Healthy Nuclei (%)": "82% and 50%", "Population Hoechst High Intensity Objects (%)": "5% and 0%", "Population Membrane Permeable-Phenotype (%)": "0% and 10%", "Population Mitochondria Different-Phenotype (%)": "5% and 10%", "Population Mitotic Cells (%)": "52% and 51%", "Population Normal (%)": "94% and 99%", "Population Pyknosed Nuclei (%)": "10% and 23%", "Population Tubulin-Different-Phenotype (%)": "31% and 36%", "Total Cell Count": "201 and 153"},
      {"smiles": "COc1ccc2c(c1)C(C(=O)N(Cc1ccc(N(C)C)cc1)c1ccc(C(C)C)cc1)CCC2.Cl", "note": "(centres undefined)", "Population Apoptotic (%)": "55%", "Population Fragmented Nuclei (%)": "11% and 19%", "Population Healthy Nuclei (%)": "77% and 59%", "Population Hoechst High Intensity Objects (%)": "1% and 3%", "Population Membrane Permeable-Phenotype (%)": "0% and 2%", "Population Mitochondria Different-Phenotype (%)": "5% and 11%", "Population Mitotic Cells (%)": "44%", "Population Normal (%)": "98% and 96%", "Population Pyknosed Nuclei (%)": "11% and 20%", "Population Tubulin-Different-Phenotype (%)": "25% and 41%", "Total Cell Count": "156 and 136"}
    ]},
    {"tested_on": "Fibroblast", "experiment": "as §1", "format": "toxicity, cell-based", "conditions": "24 h, 10 µM, compound concentration 10 uM", "summary_of_the_method": "as §2", "values": [
      {"smiles": "CN1CCN2c3ncccc3Cc3ccccc3C2C1", "note": "(centres undefined) [MIRTAZAPINE]", "Population Apoptotic (%)": "50% and 46%", "Population Fragmented Nuclei (%)": "19% and 29%", "Population Healthy Nuclei (%)": "72% and 46%", "Population Hoechst High Intensity Objects (%)": "4% and 5%", "Population Membrane Permeable-Phenotype (%)": "0% and 15%", "Population Mitochondria Different-Phenotype (%)": "9% and 1%", "Population Mitotic Cells (%)": "50% and 53%", "Population Normal (%)": "95% and 94%", "Population Tubulin-Different-Phenotype (%)": "30% and 68%", "Total Cell Count": "186 and 136"},
      {"smiles": "COc1ccc2c(c1)C(C(=O)N(Cc1ccc(N(C)C)cc1)c1ccc(C(C)C)cc1)CCC2.Cl", "note": "(centres undefined)", "Population Apoptotic (%)": "50% and 42%", "Population Fragmented Nuclei (%)": "17% and 39%", "Population Healthy Nuclei (%)": "72% and 55%", "Population Hoechst High Intensity Objects (%)": "3% and 2%", "Population Membrane Permeable-Phenotype (%)": "0% and 2%", "Population Mitochondria Different-Phenotype (%)": "15% and 12%", "Population Mitotic Cells (%)": "50% and 57%", "Population Normal (%)": "96% and 97%", "Population Pyknosed Nuclei (%)": "10% and 4%", "Population Tubulin-Different-Phenotype (%)": "63% and 85%", "Total Cell Count": "180 and 148"}
    ]},
    {"tested_on": "Fibroblast", "experiment": "as §1", "format": "toxicity, cell-based", "conditions": "48 h, 1 µM, compound concentration 1 uM", "summary_of_the_method": "as §2", "values": [
      {"smiles": "CN1CCN2c3ncccc3Cc3ccccc3C2C1", "note": "(centres undefined) [MIRTAZAPINE]", "Population Apoptotic (%)": "60% and 50%", "Population Fragmented Nuclei (%)": "15% and 36%", "Population Healthy Nuclei (%)": "73% and 45%", "Population Hoechst High Intensity Objects (%)": "7% and 2%", "Population Membrane Permeable-Phenotype (%)": "0% and 11%", "Population Mitochondria Different-Phenotype (%)": "4% and 12%", "Population Mitotic Cells (%)": "39% and 50%", "Population Normal (%)": "92% and 97%", "Population Pyknosed Nuclei (%)": "11% and 17%", "Population Tubulin-Different-Phenotype (%)": "31% and 56%", "Total Cell Count": "213 and 161"},
      {"smiles": "COc1ccc2c(c1)C(C(=O)N(Cc1ccc(N(C)C)cc1)c1ccc(C(C)C)cc1)CCC2.Cl", "note": "(centres undefined)", "Population Apoptotic (%)": "66% and 52%", "Population Fragmented Nuclei (%)": "17% and 26%", "Population Healthy Nuclei (%)": "75% and 61%", "Population Hoechst High Intensity Objects (%)": "1%", "Population Membrane Permeable-Phenotype (%)": "1% and 5%", "Population Mitochondria Different-Phenotype (%)": "3% and 13%", "Population Mitotic Cells (%)": "33% and 47%", "Population Normal (%)": "98%", "Population Pyknosed Nuclei (%)": "6% and 12%", "Population Tubulin-Different-Phenotype (%)": "27% and 46%", "Total Cell Count": "180 and 152"}
    ]},
    {"tested_on": "Fibroblast", "experiment": "as §1", "format": "toxicity, cell-based", "conditions": "48 h, 10 µM, compound concentration 10 uM", "summary_of_the_method": "as §2", "values": [
      {"smiles": "CN1CCN2c3ncccc3Cc3ccccc3C2C1", "note": "(centres undefined) [MIRTAZAPINE]", "Population Apoptotic (%)": "66% and 33%", "Population Fragmented Nuclei (%)": "17% and 46%", "Population Healthy Nuclei (%)": "73% and 41%", "Population Hoechst High Intensity Objects (%)": "5% and 2%", "Population Membrane Permeable-Phenotype (%)": "0% and 8%", "Population Mitochondria Different-Phenotype (%)": "9% and 2%", "Population Mitotic Cells (%)": "33% and 66%", "Population Normal (%)": "94% and 97%", "Population Pyknosed Nuclei (%)": "9% and 12%", "Population Tubulin-Different-Phenotype (%)": "36% and 60%", "Total Cell Count": "176 and 120"},
      {"smiles": "COc1ccc2c(c1)C(C(=O)N(Cc1ccc(N(C)C)cc1)c1ccc(C(C)C)cc1)CCC2.Cl", "note": "(centres undefined)", "Population Apoptotic (%)": "71% and 75%", "Population Fragmented Nuclei (%)": "21% and 45%", "Population Healthy Nuclei (%)": "71% and 52%", "Population Hoechst High Intensity Objects (%)": "4% and 0%", "Population Membrane Permeable-Phenotype (%)": "0% and 3%", "Population Mitochondria Different-Phenotype (%)": "8%", "Population Mitotic Cells (%)": "28% and 25%", "Population Normal (%)": "95% and 99%", "Population Pyknosed Nuclei (%)": "7% and 2%", "Population Tubulin-Different-Phenotype (%)": "71% and 81%", "Total Cell Count": "203 and 174"}
    ]}
  ]
}
